From PubChem BioAssay
NCF1 inh: blocks human p47phox regulatory protein of NADPH oxidases | P14598 | p47phox/p22phox peptide binding, fluorescence polarization, 2 h | inhibition, % at 24.7 µM | 220,000 compounds, 0.53% hits | AID 1274;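 active = inhibition above about 30%, limit read from the data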;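 also: 0% = p47phox with labelled peptide and 100% = labelled peptide alone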
Target sequence (P14598 whole entry, looked up): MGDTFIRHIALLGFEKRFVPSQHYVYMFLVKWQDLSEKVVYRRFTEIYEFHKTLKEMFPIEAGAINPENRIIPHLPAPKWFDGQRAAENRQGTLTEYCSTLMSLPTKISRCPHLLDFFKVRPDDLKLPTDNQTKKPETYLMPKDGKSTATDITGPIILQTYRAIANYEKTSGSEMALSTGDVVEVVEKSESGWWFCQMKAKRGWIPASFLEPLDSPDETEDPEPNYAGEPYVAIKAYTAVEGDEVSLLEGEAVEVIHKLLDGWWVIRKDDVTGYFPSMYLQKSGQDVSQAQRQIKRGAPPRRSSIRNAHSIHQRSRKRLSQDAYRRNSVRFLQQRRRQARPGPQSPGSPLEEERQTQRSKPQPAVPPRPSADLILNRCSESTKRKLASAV
Hck Nef HTS: blocks Nef-activated human Hck kinase | P08631 | Recombinant Hck-YEEI plus Nef, Z-Lyte FRET kinase assay | inhibition, % at 20 µM | 220,000 compounds, 0.68% hits;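 active = Hck-Nef kinase inhibition above about 50%, limit read from the data; inactive = inhibition below that limit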;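 also: 0% = DMSO with Hck plus Nef and 100% = Hck alone without Nef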
WT yeast gro inh: growth inhibition of WT yeast, mitochondrial fusion screen. 190,000 compounds, 2.1% hits. AID 1362. mitochondrial fusion phenotypic screen, WT strain. inhibition, % at 10 µM; in the data active = inhibition above about 58%; tested in S. cerevisiae
RAM inhibit: blocks the yeast RAM network. AID 868. 190,000 compounds, 1.8% hits. inhibition, % at 50 µM. S. cerevisiae dse1pr::URA3 reporter, 5-FOA growth OD615, 2 d; analog-sensitive cbk1-as2 kinase mutant strain;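 active = inhibition above a set limit, 3 SD over mean compound inhibition, cut at about 8.4% in these data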;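 also: 0% = DMSO-only wells with no growth and 100% = 10 µM 1-NA-PP1 full growth; inhibition rescues growth on 5-FOA so higher OD means more RAM inhibition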
Arbovirus inh: antivirals against arbovirus infection | arbovirus infection cell-based antiviral screen | inhibition, % at 10 µM | 200,000 compounds, 0.37% hits | AID 1251; in the data active = inhibition above about 30%
Calb biofilm kill: mixtures killing C. albicans biofilm. C. albicans biofilm persisters + clotrimazole, fluorescence viability; primary screen in compound mixtures of four per well. inhibition, % at 7.6 µM. 120,000 compounds, 0.02% hits. AID 1242;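 active = inhibition above 30.3% in the primary screen of four-compound pools, then above 30% when the compound was retested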;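 also: compounds exposed to preformed 24 h biofilms for 48 h; 0% = untreated biofilm control and 100% = clotrimazole plus chlorhexidine kill blank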
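Incubation: 24 h biofilm formation, then 48 h compound exposure, 37 °C | Material: C. albicans biofilms | Buffer or medium: RPMI/MOPS medium, pH 7.0 | Measured by: 2-h Alamar Blue fluorescence, 535/590 nm excitation/emission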
Starred values were filed as active, the others as inactive; . = no result given; + = active, no number. Shown are actives, neighbours in structure and some others; about 4.6% of the full set was active somewhere.

SMILES	NCF1 inh	Hck Nef HTS	WT yeast gro inh	RAM inhibit	Arbovirus inh	Calb biofilm kill
O=C(NCc1ccc(Cl)cc1)c1ccccc1Oc1ccccc1	-7	-1	61*	1	-31	.
COc1cc(-c2[nH]ncc2CN2CCN(Cc3cccs3)CC2)cc(OC)c1OC	-9	10	2	0	-16	8
O=C(COc1ccc(Cl)cc1)NCCSCc1cccc(Cl)c1	-12	2	79*	6	25	.
CCn1c2ccccc2c2nc3cc(OC)c(OC)cc3nc21	-5	16	-15	9.3*	-5	.
O=C(NC1CC1)c1cc(-c2ccccn2)nc2ccccc12	-6	1	18	0	2	.
Cc1ccc(Cc2c[nH]c(=S)s2)cc1	-7	18	68*	0	-9	16
Clc1ccc(-c2nc3cnccn3c2NC2CCCC2)cc1	-11	1	68*	2	-18	.
Cc1cc(N2C(=O)C3C4CC(c5ccccc5)C(C4)C3C2=O)no1 (centres undefined)	-3	6	-6	1	1	16
CCNC(=O)c1cc2c(=O)n3cccc(C)c3nc2n(Cc2ccc(C)cc2)c1=N	12	71*	-16	-1	-11	.
Cc1ccc(NCCC#N)cc1C	-9	3	12	2	-4	13
CCCN1Cc2cccc(C(=O)NC(CC(=O)OCC)c3ccc(OC(C)C)cc3)c2C1=O (centres undefined)	-16	-10	38	2	-4	16
CC1=NN(c2ccc(C)cc2C)C(=O)C1C(c1ccccc1)C1C(=O)N(c2ccc(C)cc2C)N=C1C (centres undefined)	-21	-1	73*	4	-4	.
COc1cnc(-c2ccccc2)nc1Oc1ccccc1C	-4	0	5	6	4	.
Cc1cc(C)nc(NS(=O)(=O)c2ccc(NC(=S)NC(=O)c3cccnc3)cc2)n1	7	11	4	0	-2	8
O=[N+]([O-])c1ccc(N/N=C2/CCCCC2c2ccccn2)cc1 (centres undefined)	-9	7	74*	-1	-10	23
COc1cccc(-c2cc(C(=O)Nc3ccccc3SC)no2)c1	-17	0	-4	8	-4	.
CCCCC(=O)NC(c1ccc([N+](=O)[O-])cc1)c1c(O)ccc2ccccc12 (centres undefined)	-11	5	82*	4	-34	15
CC(C)c1ccc(S(=O)(=O)N2CCN(C(C)C(=O)Nc3ccccc3-c3ccccc3)CC2)cc1 (centres undefined)	-14	2	16	6	21	17
O=C(O)C1(S(=O)(=O)CCC(F)=C(F)F)CC1	1	27	-7	1	7	2
CCCn1c(CN(Cc2ccccc2)Cc2ccccc2)nc2c1c(=O)n(C)c(=O)n2C	-4	0	77*	1	-22	.
Cc1ccccc1OCc1nnc(SCC(=O)NCc2ccco2)n1C	+	22	-11	2	4	25
C/C(=N\N=C(/N)SC1CC(=O)N(c2ccc(Cl)c(Cl)c2)C1=O)c1cccs1 (centres undefined)	-21	3	98*	1	-45	.
Cc1nc(SCc2ccc(OCCC(C)C)cc2)n[nH]1	-3	-5	73	0	-9	0
O=C(c1cnn(-c2ccccc2)c1)c1ccc2ccccc2c1O	-30	-2	2	10*	7	.
COc1cccc(NC(=S)NNC(=O)Cn2nc(C(F)(F)F)cc2C)c1	-13	1	-4	1	-7	13
SMILES	NCF1 inh	Hck Nef HTS	WT yeast gro inh	RAM inhibit	Arbovirus inh	Calb biofilm kill
O=C(Nc1cccc(NC(=O)c2ccc(-c3ccc(Br)cc3)o2)c1)c1ccccc1	-10	3	7	0	-7	.
c1ccc(CN2CCN(C3=Nc4cccc5cccc3c45)CC2)cc1	-15	7	2	0	-25	.
COc1cc(OC)nc(Oc2ccccc2C(=O)Oc2ccccc2Cl)n1	-9	-1	62*	3	14	.
CN(C)n1cnc2ccsc2c1=O	-3	7	0	2	7	12
Cc1nc(OCC(=O)c2ccc(Cl)cc2)c(C#N)c2c1COC(C)(C)C2	122*	1	27	1	-17	.
Cc1ccc(CNC(=O)c2cc3c(C)nc4ccccc4c3o2)cc1	9	11	9	0	5	.
C=CCNC(=O)COc1ccc(S(=O)(=O)N2CCCC2)cc1	-3	16	4	1	-1	-9
CCn1c(SCc2nc3cc(OC)c(OC)cc3c(=O)[nH]2)nc2ccccc21	-11	-4	-15	8	-2	13
Brc1cnc(N2CCCCC2)nc1N1CCOCC1	-1	2	59*	2	16	.
O=C(CSc1nnc(CCc2ccccc2)n1-c1ccc(Cl)cc1)c1ccccc1	4	1	67*	6	-16	12
CCc1ccc(C(=O)Nc2ccc(S(=O)(=O)Nc3nc(C)cc(C)n3)cc2)o1	0	-10	.	0	106*	.
O=C(Nn1c(-c2ccccc2)nc2ccccc2c1=O)C1CCC1	-6	2	70*	2	-1	.
COC(=O)c1c(NC(=O)Cc2cccs2)sc(C(=O)N2CCCCC2)c1C	-52	8	-26	10*	-2	.
O=C(O)CCn1cc(/C=C/C(=O)c2ccc(Cl)cc2)c(-c2ccc(Br)cc2)n1	-23	42	18	4	46*	12
CC(Cc1cccs1)NC(=S)Nc1ccc(Cl)cc1 (centres undefined)	-12	0	67*	0	-25	7
Cc1nnc(NC(=O)CSc2nc3c(c(=O)n(C)c(=O)n3C)n2C(C)C)s1	.	12	-4	1	3	2
CCCC(=O)Nc1c2c(nc3ccccc13)N(c1ccccc1)CC2	-13	29	2	1	7	9
CCCCSCCCNC(=S)Nc1ccccc1C	-9	-12	73*	-1	8	6
COc1ccc(-n2c(Cc3cc(=O)[nH]c(=O)[nH]3)nnc2SCC(=O)Nc2ccccc2)cc1	47*	2	14	2	3	.
COc1cccc(/C=C/C(=O)OCC(=O)Nc2cccc(S(=O)(=O)N(C)C)c2)c1	-18	-16	9	8	1	3
CC(C(=O)Nc1ccccc1Sc1ccccc1)N(c1ccccc1)S(C)(=O)=O (centres undefined)	-10	0	22	8.4*	-11	.
COc1ncccc1-c1nnn(-c2ccc(Cl)c(Cl)c2)n1	2	5	22	8.8*	1	22
COc1ccc(NC(=O)CSc2nnc(C)n2Cc2ccccc2)cc1	-2	1	-3	0	-1	.
Cc1cc(C)c(S(=O)(=O)N(C)CC(N)=O)c(C)c1	63*	0	-11	1	1	.
Fc1ccc(N2CCN(C3=Nc4cccc5cccc3c45)CC2)cc1	-13	15	59*	0	-26	8
CC(C)CCN1CCN(C2CSCCSC2)CC1CCO (centres undefined)	42*	15	-3	0	-3	24
CCOc1ccc(OCC)c2sc(C)nc12	59*	1	4	0	5	.
Cc1nn(C2CCCO2)c(=O)nc1N (centres undefined)	6	23	-8	0	7	14
Cc1ccc(-n2cc(C(C)(C)C)[nH]c2=S)cc1	-4	-1	-24	1	-1	.
CCC(CC)c1nnc(NC(=O)CCNC(=O)c2ccccc2Cl)s1	-3	18	8	-1	-1	8
